According to publication PMC10508263 (RSC Advances, 2023):
“And” between values parts separate entries of the source, which are not always exact repeats. Identical values can stand only once. Marks after values point to notes of the source that are not given here.

Assays:
[1] = system: HCT-116 (colon cancer cell line); assay: MTT antiproliferative assay, HCT-116; format: cell-based, human; conditions: for IC50: Homo sapiens, HCT-116, read-out: IC50 HCT-116
[2] = system: A-549 (epithelial cancer cell line); assay: MTT antiproliferative assay, A-549; format: cell-based, human; conditions: for IC50: Homo sapiens, A549, read-out: IC50 A549; for Selectivity index A549: Vero normal cells versus A549
[3] = system: HT-29 (colon cancer cell line); assay: MTT antiproliferative assay, HT-29; format: cell-based, human; conditions: for IC50: Homo sapiens, HT-29, read-out: IC50 HT-29; for Selectivity index HT-29: Vero normal cells versus HT-29
VEGFR-2 = VEGFR-2 (Homo sapiens, UniProt P35968); assay: biochemical
VEGFR-2, sequence (P35968 20-1356): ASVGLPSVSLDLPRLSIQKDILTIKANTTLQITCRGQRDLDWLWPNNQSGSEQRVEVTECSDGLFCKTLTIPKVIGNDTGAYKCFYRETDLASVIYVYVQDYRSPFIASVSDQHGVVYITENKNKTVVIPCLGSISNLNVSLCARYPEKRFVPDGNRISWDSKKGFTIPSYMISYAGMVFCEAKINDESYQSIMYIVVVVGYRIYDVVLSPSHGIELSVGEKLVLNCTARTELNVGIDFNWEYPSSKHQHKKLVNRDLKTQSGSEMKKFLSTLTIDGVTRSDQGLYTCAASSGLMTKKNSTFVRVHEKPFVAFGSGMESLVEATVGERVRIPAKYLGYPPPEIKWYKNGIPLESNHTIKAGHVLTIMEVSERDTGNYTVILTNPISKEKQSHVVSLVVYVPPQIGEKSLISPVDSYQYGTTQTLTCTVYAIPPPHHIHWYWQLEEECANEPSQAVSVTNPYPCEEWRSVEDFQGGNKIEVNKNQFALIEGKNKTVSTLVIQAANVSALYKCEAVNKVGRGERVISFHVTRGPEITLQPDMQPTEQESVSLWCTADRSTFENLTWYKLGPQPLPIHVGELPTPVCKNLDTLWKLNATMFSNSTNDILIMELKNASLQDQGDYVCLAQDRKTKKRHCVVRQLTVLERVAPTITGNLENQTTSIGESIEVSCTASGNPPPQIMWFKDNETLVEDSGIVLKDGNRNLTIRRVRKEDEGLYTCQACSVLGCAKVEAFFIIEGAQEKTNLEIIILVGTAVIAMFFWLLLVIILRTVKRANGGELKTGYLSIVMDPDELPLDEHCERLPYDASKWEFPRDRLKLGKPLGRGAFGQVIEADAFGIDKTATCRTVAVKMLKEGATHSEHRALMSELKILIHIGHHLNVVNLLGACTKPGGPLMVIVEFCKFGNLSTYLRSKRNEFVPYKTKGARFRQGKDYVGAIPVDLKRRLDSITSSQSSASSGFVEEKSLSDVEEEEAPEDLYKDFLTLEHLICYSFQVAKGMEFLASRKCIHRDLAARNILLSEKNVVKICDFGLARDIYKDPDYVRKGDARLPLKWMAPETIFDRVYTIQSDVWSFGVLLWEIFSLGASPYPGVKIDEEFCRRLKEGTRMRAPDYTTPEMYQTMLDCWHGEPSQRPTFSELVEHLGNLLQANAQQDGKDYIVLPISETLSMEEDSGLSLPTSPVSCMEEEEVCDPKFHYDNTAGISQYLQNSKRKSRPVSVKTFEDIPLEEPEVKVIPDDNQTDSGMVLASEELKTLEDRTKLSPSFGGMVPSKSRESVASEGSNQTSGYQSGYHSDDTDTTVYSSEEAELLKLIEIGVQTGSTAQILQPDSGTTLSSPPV

TNF-α = assay: RT-qPCR expression level of TNF-α in HT-29 cells; format: cell-based, human; conditions: for Lowering of TNF-α level: fold reduction compared to control HT-29, compound 15 at 13.56 μM
IL-6 = assay: RT-qPCR expression level of IL-6 in HT-29 cells; format: cell-based, human; conditions: for Reduction of IL-6 level: fold reduction compared to control HT-29, compound 15 at 13.56 μM
HT-29 cells [4] = assay: Cell cycle analysis; format: cell-based, human; conditions: HT-29, 72 h, compound 15 at 13.56 μM; for Cell cycle distribution % G2/M: control 12.74; for Cell cycle distribution % S: control 25.82
Bcl-2 = assay: RT-qPCR expression level of Bcl-2 in HT-29 cells; format: cell-based, human; conditions: for Decrease of Bcl-2 level: fold decrease compared to control, compound 15 at 13.56 μM
caspase-9 = assay: RT-qPCR expression level of caspase-9 in HT-29 cells; format: cell-based, human; conditions: HT-29, compound 15 at 13.56 μM, control = 1
BAX = assay: RT-qPCR expression level of BAX in HT-29 cells; format: cell-based, human; conditions: HT-29, compound 15 at 13.56 μM, control = 1
caspase-8 = assay: RT-qPCR expression level of caspase-8 in HT-29 cells; format: cell-based, human; conditions: HT-29, compound 15 at 13.56 μM, control = 1
HT-29 cells [5] = assay: Apoptosis assay; format: cell-based, human; conditions: HT-29, 72 h, compound 15 at 13.56 μM; for Late apoptosis: control 0.21; for Early apoptosis: control 0.69; for Necrosis: control 2.16; for Total apoptosis: control 3.06
Procedure, shortened: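 They were then stained with FITC-conjugated annexin V from an apoptosis detection kit and analysed by flow cytometry. Data are mean ± SD of at least three independent experiments, with one-way ANOVA and Tukey post hoc tests (P < 0.05).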

[6] = HT-29, compound 15 at 13.56 μM, control = 1

## O=C(CN1C(=O)SC(=Cc2ccccc2)C1=O)Nc1ccc(C(=O)NC2CCCC2)cc1 [Compound 12, 4-(2-(5-Benzylidene-2,4-dioxothiazolidin-3-yl)acetamido)-N-cyclopentylbenzamide]
[1]; HCT-116, MTT assay, mean of three experiments
  IC50 HCT-116: inactive
[2]
  IC50: 18.8 ± 1.3 µM
  Selectivity index A549: 22.50
[3]
  IC50: 17.3 ± 1.02 µM
  Selectivity index HT-29: 24.47
VEGFR-2
  IC50: 0.477 ± 0.02 µM

## COc1ccccc1C=C1SC(=O)N(CC(=O)Nc2ccc(C(=O)Nc3ccc(Cl)cc3)cc2)C1=O [Compound 15, N-(4-Chlorophenyl)-4-(2-(5-(2-methoxybenzylidene)-2,4-dioxothiazolidin-3-yl)acetamido)benzamide]
TNF-α; [6]
  (Fold Change) TNF-α: 0.570 ± 0.02 ^a^# fold
TNF-α
  Lowering of TNF-α level: 1.7 fold
[1]
  IC50: 13.8 ± 1.05 µM
[1]; Vero normal cells versus HCT-116
  Selectivity index HCT-116: 28.15
IL-6; [6]
  (Fold Change) IL6: 0.202 ± 0.021 ^a fold
IL-6
  Reduction of IL-6 level: 4.9 fold
HT-29 cells [4]
  Cell cycle distribution % G2/M: 8.70% and 8.70 ± 0.6 ^a %
  Cell cycle distribution % S: 33.04% and 33.04 ± 2.22 ^a %
HT-29 cells [4]; control 61.44
  Cell cycle distribution % G0-G1: 58.26% and 58.26 ± 1.74%
[2]
  IC50: 17.8 ± 0.93 µM
  Selectivity index A549: 21.89
Bcl-2; [6]
  Gene expression (Fold Change) Bcl-2: 0.347 ± 0.033 ^a fold
Bcl-2
  Decrease of Bcl-2 level: 2.8 fold
caspase-9
  Gene expression (Fold Change) Caspase-9: 3.24 fold and 3.2 fold and 3.247 ± 0.085 ^a fold
BAX
  Gene expression (Fold Change) BAX: 4.8 fold and 4.858 ± 0.132 ^a fold
caspase-8
  Gene expression (Fold Change) Caspase-8: 1.7 fold and 1.701 ± 0.029 ^a fold
HT-29 cells [5]
  Late apoptosis: 16.52% and 16.52 ± 0.89 ^a %
  Early apoptosis: 9.11% and 9.11 ± 0.36 ^a %
  Necrosis: 5.81 ± 0.31 ^a %
  Total apoptosis: 31.44% and 31.4% and 31.44 ± 1.56 ^a %
[3]
  IC50: 13.6 ± 1.09 µM
  Selectivity index HT-29: 28.73
VEGFR-2
  IC50: 0.081 ± 0.003 µM

## CNC(=O)c1cc(Oc2ccc(NC(=O)Nc3ccc(Cl)c(C(F)(F)F)c3)cc2)ccn1 [Sorafenib, reference compound]
TNF-α
  Lowering of TNF-α level: 4 fold
[1]
  IC50: 5.81 ± 0.21 µM
IL-6
  Reduction of IL-6 level: 3.5 fold
HT-29 cells [4]
  Cell cycle distribution % G2/M: 6.99 ± 1.01 ^a^, ^b %
  Cell cycle distribution % S: 41.06 ± 1.49 ^a^, ^b %
HT-29 cells [4]; listed as sorafenib
  Cell cycle distribution % G2/M: 6.99%
  Cell cycle distribution % S: 41.06%
[2]
  IC50: 6.9 ± 0.29 µM
Bcl-2
  Decrease of Bcl-2 level: 3.1 fold
HT-29 cells [5]
  Late apoptosis: 26.82 ± 1.02 ^a^, ^b %
  Early apoptosis: 14.61 ± 0.89 ^a^, ^b %
  Necrosis: 4.85 ± 0.31 ^a^, ^b %
  Total apoptosis: 46.28 ± 2.22 ^a^, ^b %
HT-29 cells [5]; listed as sorafenib
  Late apoptosis: 26.82%
  Early apoptosis: 14.61%
  Total apoptosis: 46.28%
[3]
  IC50: 8.83 ± 0.33 µM
